Reference: ChEMBL document CHEMBL1124688, “9,11-Epoxy-9-homo-14-thiaprost-5-enoic acid derivatives: potent thromboxane A2 antagonists” (J Med Chem, 1989)
“And” between values parts separate entries of the source, which are not always exact repeats. Identical values can stand only once.

Columns and labels:
[1] = species: Cavia porcellus; experiment: Duration of action of compound for Inhibition of arachidonic acid-induced response in guinea pigs; format: functional
[2] = species: Rattus norvegicus; experiment: Concentration required to elicit 50% of the maximal contraction of rat stomach strip; format: functional
Outline: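 Rat stomach strip contraction was measured as the concentration giving 50% of the maximal contraction produced by 3×10^-7 M serotonin.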

[3] = species: Cavia porcellus; experiment: In vitro evaluation for antagonist activity against the contraction-induced by histamine (1 ug/mL); format: functional; settings: read-out: I50
Outline: (§1)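 Guinea pig trachea spirals were contracted by either 9,11-azo-PGH2 (a stable PGH2/TxA2 mimetic) or histamine, and compounds were tested for blockade of these contractions.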

[4] = species: Cavia porcellus; experiment: In vitro evaluation for antagonist activity against the contraction-induced by 9,11-azo-PGH2 (0.1 ug/mL); format: functional; settings: read-out: I50; outline: as §1
[5] = test system: Cavia porcellus; experiment: Change in mean arterial blood pressure in guinea pigs by 1 mg/kg of intravenously administered compound; format: functional, Artery; settings: route intravenous
Outline: (§2)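 Anesthetized guinea pigs were challenged with arachidonic acid, and lung mechanics (lung resistance, dynamic compliance) and mean arterial blood pressure were recorded. Compounds were given as a 1.0 mg/kg rapid iv infusion, with n = 5 versus vehicle. Inhibition above 100% denotes reversal of the blood-pressure response.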

[6] = species: Homo sapiens; experiment: (§3) Percentage stimulation on the synthesis of PGE-2 was at a dose of 1000 uM; format: functional
Outline: (§4)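 Arachidonic acid metabolism was measured in a lysed platelet preparation. Thromboxane synthesis (as TxB2) and PGE2 production were determined at each listed test concentration.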

[7] = species: Homo sapiens; experiment: (§5) Percent inhibition on the synthesis of thromboxane B2 at a dose of 100 uM; format: functional; outline: as §4
[8] = species: Homo sapiens; experiment: (§6) Percentage stimulation on the synthesis of PGE-2 was at a dose of 100 uM; format: functional; outline: as §4
[9] = species: Homo sapiens; experiment: (§7) Percent inhibition on the synthesis of thromboxane B2 at a dose of 10 uM; format: functional; outline: as §4
[10] = species: Homo sapiens; experiment: (§8) Percent inhibition on the synthesis of thromboxane B2 at a dose of 1000 uM; format: functional; outline: as §4
[11] = species: Homo sapiens; experiment: (§9) Percentage stimulation on the synthesis of PGE-2 at a dose of 10 uM; format: functional; outline: as §4
[12] = species: Rattus norvegicus; experiment: maximal contraction of rat stomach strip by 3 x 10e -7M serotonin; format: functional
[13] = species: Homo sapiens; experiment: In vitro evaluation for arachidonic acid induced platelet aggregation of human platelet-rich plasma; format: functional; settings: read-out: I50
Outline: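 Human platelet-rich plasma was aggregated with arachidonic acid (800 μM). An ADP (20 μM)-induced aggregation run served as a counter-screen.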

[14] = test system: Cavia porcellus; experiment: Change in mean arterial blood pressure(MABP) in guinea pigs by 1 mg/kg of intravenously administered compound; format: functional, Artery; settings: route intravenous; outline: as §2
[15] = test system: Cavia porcellus; experiment: Inhibition of arachidonic acid-induced response in guinea pigs by 1 mg/kg of intravenously administered compound; format: functional; set-up: scale not given: the % may be the effect or the level left; settings: route intravenous; outline: as §2
[16] = molecular target: T1, Thromboxane A2 receptor (Homo sapiens, UniProt P21731); experiment: Inhibition of specific binding of HSQ(5,6-di-3H-SQ 29,548) in washed platelets; set-up: species or system Cavia porcellus
T1 sequence (P21731 whole entry): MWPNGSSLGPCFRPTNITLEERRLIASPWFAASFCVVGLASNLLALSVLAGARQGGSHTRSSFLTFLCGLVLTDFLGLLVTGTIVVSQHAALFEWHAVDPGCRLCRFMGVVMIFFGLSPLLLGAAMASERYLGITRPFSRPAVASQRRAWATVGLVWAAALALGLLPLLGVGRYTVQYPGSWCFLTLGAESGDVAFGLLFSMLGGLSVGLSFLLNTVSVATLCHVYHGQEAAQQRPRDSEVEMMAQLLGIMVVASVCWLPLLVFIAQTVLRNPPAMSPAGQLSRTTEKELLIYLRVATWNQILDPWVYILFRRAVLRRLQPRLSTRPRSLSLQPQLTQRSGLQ

[17] = test system: Cavia porcellus; experiment: Change in mean arterial blood pressure(MABP) in guinea pigs by 1 mg/kg of intravenously administered compound; activity MABP; format: functional, Artery; settings: route intravenous; outline: as §2
[18] = species: Cavia porcellus; experiment: Duration of action of compound for inhibition of arachidonic acid-induced response in guinea pigs; format: functional
[19] = species: Homo sapiens; experiment: Percent inhibition on the synthesis of thromboxane B2 at a dose of 333 uM; format: functional; outline: as §4
[20] = species: Homo sapiens; experiment: as §5; format: functional; outline: as §4; remark: listed apart in the source
[21] = species: Homo sapiens; experiment: as §6; format: functional; outline: as §4; remark: listed apart in the source
[22] = species: Homo sapiens; experiment: Percentage stimulation on the synthesis of PGE-2 was at a dose of 333 uM; format: functional; outline: as §4
[23] = species: Homo sapiens; experiment: as §8; format: functional; outline: as §4; remark: listed apart in the source
[24] = species: Homo sapiens; experiment: as §9; format: functional; outline: as §4; remark: listed apart in the source
[25] = molecular target: T1, Thromboxane A2 receptor; experiment: Compound was evaluated for inhibition of specific binding of HSQ (5,6-di-3H-SQ 29,548) in washed platelets; set-up: species or system Cavia porcellus
[26] = species: Homo sapiens; experiment: Percentage stimulation on the synthesis of PGE-2 was at a dose of 33 uM; format: functional; outline: as §4
[27] = species: Homo sapiens; experiment: as §3; format: functional; outline: as §4; remark: listed apart in the source
[28] = species: Homo sapiens; experiment: Percentage stimulation on the synthesis of PGE-2 at a dose of 100 uM; format: functional; outline: as §4
[29] = species: Homo sapiens; experiment: Percentage stimulation on the synthesis of PGE-2 at a dose of 1000 uM; format: functional; outline: as §4
[30] = species: Homo sapiens; experiment: Percentage stimulation on the synthesis of PGE-2 at a dose of 33 uM; format: functional; outline: as §4
[31] = species: Homo sapiens; experiment: Percentage stimulation on the synthesis of PGE-2 at a dose of 333 uM; format: functional; outline: as §4
[32] = species: Homo sapiens; experiment: Percentage stimulation on the synthesis of PGE-2 was at a dose of 31 uM; format: functional; outline: as §4
[33] = species: Homo sapiens; experiment: Percent inhibition on the synthesis of thromboxane B2 at a dose of 1.0 uM; format: functional; outline: as §4
[34] = species: Homo sapiens; experiment: Percentage stimulation on the synthesis of PGE-2 at a dose of 1.0 uM; format: functional; outline: as §4
[35] = species: Homo sapiens; experiment: as §7; format: functional; outline: as §4; remark: listed apart in the source
[36] = species: Homo sapiens; experiment: Percent inhibition on the synthesis of thromboxane B2 at a dose of 3.1 uM; format: functional; outline: as §4
[37] = species: Homo sapiens; experiment: Percentage stimulation on the synthesis of PGE-2 was at a dose of 3.1 uM; format: functional; outline: as §4
[38] = species: Homo sapiens; experiment: Percentage stimulation on the synthesis of PGE-2 was at a dose of 10 uM; format: functional; outline: as §4
[39] = species: Homo sapiens; experiment: Percent inhibition on the synthesis of thromboxane B2 at a dose of 31 uM.; format: functional; outline: as §4
[40] = test system: thromboxane-A synthase (Homo sapiens); experiment: Percent inhibition on the synthesis of thromboxane B2 at a dose of 100 uM
[41] = test system: thromboxane-A synthase (Homo sapiens); experiment: Percent inhibition on the synthesis of thromboxane B2 at a dose of 1000 uM
[42] = test system: thromboxane-A synthase (Homo sapiens); experiment: Percent inhibition on the synthesis of thromboxane B2 at a dose of 10 uM
[43] = molecular target: Thromboxane A2 receptor (Homo sapiens) (UniProt P21731); experiment: Compound was evaluated for inhibition of specific binding of HSQ (5,6-di-3H-SQ 29,548) in washed platelets

CCC/C=C\CSCC1C2CCC(O2)C1C/C=C\CCCC(=O)O (stereo not given)
Duration [1]: <60 min
A50 [2]: 4.3 µM
IC50 [3]: > 100000 nM
IC50 [4]: 1600 nM
Activity MABP [5]: 98% and 194%

CCCCCSCCC1C2CCC(O2)C1C/C=C\CCCC(=O)O (stereo not given)
Stimulation [6]: -75%
inhibition [7]: 80%
Stimulation [8]: -45%
inhibition [9]: 33%
inhibition [10]: 90%
Stimulation [11]: 13%

O=C(O)CCC/C=C\CC1C2CCC(O2)C1CSCCc1ccccc1 (stereo not given)
A50 [2]: 23 µM

CCC/C=C(\C)CSCC1C2CCC(O2)C1CC=CCCCC(=O)O (stereo not given)
A50 [2]: 46 µM
IC50 [3]: > 100000 nM
IC50 [4]: 1600 nM

CCCCCCSC[C@H]1C2CC[C@@H](O2)[C@H]1C/C=C\CCCC(=O)O (single isomer, unassigned; (+)) [listing 1 of 2 here]
Contraction [12]: 6%

CCCSCC1C2CCC(O2)C1C/C=C\CCCC(=O)O (stereo not given)
IC50 [13]: 700 nM
Agonist activity [14]: 50%
Activity [15]: 131% and 97%
Kd [16]: 97 nM
Activity [17]: 50%

CCCCCCSC[C@H]1C2CCC(O2)[C@H]1C/C=C\CCCC(=O)O (stereo not given in full)
A50 [2]: 39 µM

CCCCCCS(=O)(=O)CC1C2CCC(O2)C1C/C=C\CCCC(=O)O (stereo not given)
A50 [2]: 8 µM

CSCSCC1C2CCC(O2)C1C/C=C\CCCC(=O)O (stereo not given)
Contraction [12]: 28%

CCCCCC(C)SCC1C2CCC(O2)C1C/C=C\CCCC(=O)O (stereo not given)
Duration [18]: 0 min

CC/C=C\CCSCC1C2CCC(O2)C1C/C=C\CCCC(=O)O (stereo not given)
Inhibition [19]: 56.9%
Inhibition [20]: 24.4%
Duration [1]: >60 min
Stimulation [21]: 900%
Stimulation [22]: 1340%
Inhibition [23]: 91.2%
IC50 [13]: 200 nM
Stimulation [24]: 210%
Activity [15]: 245% and 97%
Kd [25]: 0.4 nM
A50 [2]: 0.2 µM
IC50 [3]: > 100000 nM
IC50 [4]: 380 nM
Stimulation [26]: 420%
Stimulation [27]: 1920%

O=C(O)CCC/C=C\CC1C2CCC(O2)C1CSCCCc1ccccc1 (stereo not given)
A50 [2]: 0.2 µM

CCSCC1C2CCC(O2)C1C/C=C\CCCC(=O)O (stereo not given)
Contraction [12]: 13%

O=C(O)CCC/C=C\CC1C2CCC(O2)C1CSCCOc1ccccc1 (stereo not given)
A50 [2]: 0.1 µM

C=CCSCC1C2CCC(O2)C1C/C=C\CCCC(=O)O (stereo not given)
Inhibition [19]: 51.8%
Inhibition [20]: 22.1%
Inhibition [23]: 61.5%
IC50 [13]: 500 nM
Duration [18]: >60 min
Stimulation [24]: 220%
Agonist activity ([14]; 1 mg/kg): 115% and 165%
Activity [15]: 273% and 98%
Contraction [12]: 26%
Kd [16]: 76 nM
Stimulation [28]: 860%
IC50 [3]: > 100000 nM
IC50 [4]: 3800 nM
Stimulation [29]: 1820%
Stimulation [30]: 380%
Stimulation [31]: 1650%

CCCCCC[S+]([O-])CC1C2CCC(O2)C1C/C=C\CCCC(=O)O (stereo not given)
Contraction [12]: 9%
A50 [2]: 21 µM

CCCCCCSC[C@H]1C2CC[C@@H](O2)[C@H]1C/C=C\CCCC(=O)O (single isomer, unassigned; (-))
Inhibition [20]: 69%
Duration [1]: <60 min
Stimulation [21]: 556%
IC50 [13]: 1000 nM
Stimulation [32]: 404%
Inhibition [33]: 7%
Stimulation [34]: 174%
Inhibition [35]: 17%
Kd [25]: 1.6 nM
Inhibition [36]: 3%
A50 [2]: 25 µM
IC50 [3]: > 100000 nM
IC50 [4]: 500 nM
Activity MABP [5]: 107% and 153%
Stimulation [37]: 137%
Stimulation [38]: 230%
Inhibition [39]: 29%

C=CCCSCC1C2CCC(O2)C1C/C=C\CCCC(=O)O (stereo not given)
IC50 [13]: 200 nM
Kd [16]: 49 nM
A50 [2]: 32 µM

O=C(O)CCC/C=C\CC1C2CCC(O2)C1CSc1ccccc1 (stereo not given)
A50 [2]: 0.8 µM

CC/C=C/CCSCC1C2CCC(O2)C1CC=CCCCC(=O)O (stereo not given)
A50 [2]: 0.04 µM

CCCCCCSC[C@H]1C2CC[C@@H](O2)[C@H]1C/C=C\CCCC(=O)O (single isomer, unassigned; (+)) [listing 2 of 2 here]
Stimulation [6]: -51%
inhibition [40]: 45%
inhibition [41]: 75%
Stimulation [8]: 44%
Stimulation [11]: 27%
inhibition [42]: 33%

CSCC1C2CCC(O2)C1C/C=C\CCCC(=O)O (stereo not given)
Contraction [12]: 30%

CCCCSCC1C2CCC(O2)C1C/C=C\CCCC(=O)O (stereo not given)
Duration [18]: <60 min
Agonist activity ([14]; 1 mg/kg): 58% and 98%
Activity [15]: 136% and 180%

CCC/C=C/CSCC1C2CCC(O2)C1CC=CCCCC(=O)O (stereo not given)
Duration [1]: <60 min
Kd [43]: 3.1 nM
A50 [2]: 26 µM
IC50 [3]: > 100000 nM
IC50 [4]: 400 nM
Activity MABP [5]: 76% and 192%

O=C(O)CCCC=CCC1C2CCC(O2)C1CSC/C=C/c1ccccc1 (stereo not given)
A50 [2]: 0.7 µM
